# Measurements from ChEMBL document CHEMBL1156455, “Interaction between HIV-1 Rev and integrase proteins: a basis for the development of anti-HIV peptides” (J Biol Chem, 2007).
# The source made the active and inactive calls. The calls are words filed in the database; no cut-off is given here.
# Experiments:
# [1] = biological target: T1, Human immunodeficiency virus type 1 integrase (Human immunodeficiency virus 1, UniProt Q7ZJM1); assay: Binding affinity to HIV1 integrase by fluorescence anisotrophy
# Procedure, shortened: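 Fluorescein-labelled peptide (final 0.05 to 0.1 µM) in 20 mM Tris pH 7.4 at 10 °C; 100 µM IN (taken as monomer) titrated in 20 steps of 10 µl at 15-min intervals. Anisotropy read at ex 480/em 530 nm after each addition; data fitted to Hill equation for Ka (Kd = 1/Ka).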
# [2] = tested on: Human immunodeficiency virus 1; assay: Inhibition of HIV1 delta env/VSV-G replication in human sup T1 T-lymphoid […] cells assessed as inhibition of total viral DNA at 12.5 uM after 2 hrs by RT-PCR; assay type: functional, organism-based
# Procedure, shortened: (§1)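 Sup T1 cells pretreated 2 h with 12.5 µM peptide or 2 µM azidothymidine, then infected with HIV-1 Δenv/VSV-G at m.o.i. 2 for 6 h. Gag and Nef DNA amplified by PCR from 10 ng total cell DNA, 29 cycles.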
# [3] = biological target: Human immunodeficiency virus type 1 integrase (Human immunodeficiency virus 1) (UniProt Q7ZJM1); assay: Inhibition of recombinant HIV1 integrase strand transfer activity
# Procedure, shortened: (§2)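 IN (0.8 µM) incubated with peptides; 3'-end processing or strand-transfer activity followed on labelled gel-purified oligonucleotide substrates by gel size shift or specific cleavage.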
# [4] = biological target: Human immunodeficiency virus type 1 integrase (Human immunodeficiency virus 1) (UniProt Q7ZJM1); assay: Inhibition of recombinant HIV1 integrase 3'-end processing activity; procedure, shortened: as §2
# [5] = tested on: Human immunodeficiency virus 1; assay: Inhibition of HIV1 delta env/VSV-G replication in human sup T1 T-lymphoid […] cells assessed as inhibition of viral DNA integration by RT-PCR; assay type: functional, organism-based
# Procedure, shortened: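 Sup T1 cells pretreated 2 h with peptide, infected with HIV-1 Δenv/VSV-G at m.o.i. 2 for 24 h. Integrated DNA quantified by two-round Alu-LTR PCR (12 cycles, then 50 real-time cycles) against an HXB2 plasmid standard curve (5 ng to 0.25 fg), quadruplicate samples.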
# [6] = tested on: Human immunodeficiency virus 1; assay: Inhibition of HIV1 replication in human T-lymphoid H9 cells assessed as decrease in viral p24 level; assay type: functional, organism-based
# Procedure, shortened: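 H9 cells pretreated 2 h with peptide, infected with wild-type HIV-1 (HXB2, from transfected HEK293T) at m.o.i. 0.1 for 1 h at 37 °C, washed, cultured 10 days; p24 measured by capture immunoassay.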
# [7] = biological target: Human immunodeficiency virus type 1 integrase (Human immunodeficiency virus 1) (UniProt Q7ZJM1); assay: Inhibition of HIV1 integrase by qualitative integration assay system; procedure, shortened: as §2
# [8] = biological target: Human immunodeficiency virus type 1 integrase (Human immunodeficiency virus 1) (UniProt Q7ZJM1); assay: (§3) Inhibition of HIV1 integrase by quantitative ELISA
# Procedure, shortened: (§4)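 Overall integration reaction: 390 nM IN preincubated 10 min with peptide, then 1 µM biotin/digoxigenin-labelled duplex oligonucleotide in 20 mM Hepes pH 7.5, 10 mM MgCl2, 10 mM DTT, 10% Me2SO, 5% PEG-8000, 0.1 mg/ml BSA for 1 h at 37 °C. Stopped with EDTA/NaCl/salmon sperm DNA buffer; product read by immunoassay on avidin-coated plates.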
# [9] = tested on: Human immunodeficiency virus 1; assay: Inhibition of HIV1 replication in human TZM-bl cells assessed as beta-galactosidase activity at 2.5 uM; assay type: functional
# Procedure, shortened: (§5)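 TZM-bl cells carrying TAR-driven β-galactosidase, incubated with peptides, then infected with HIV-1 in 20 µg/ml DEAE-dextran. Cells fixed 2 days post-infection, stained with X-gal, and blue cells counted by light microscopy.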
# [10] = tested on: Human immunodeficiency virus 1; assay: Inhibition of HIV1 delta env/VSV-G replication in human sup T1 T-lymphoid […] cells assessed as inhibition of total viral DNA at 2 uM after 2 hrs by RT-PCR; assay type: functional, organism-based; procedure, shortened: as §1
# [11] = tested on: Human immunodeficiency virus 1; assay: Inhibition of HIV1 replication in human TZM-bl cells assessed as beta-galactosidase activity; assay type: functional, organism-based; procedure, shortened: as §5
# [12] = biological target: T1, Human immunodeficiency virus type 1 integrase; assay: as §3; procedure, shortened: as §4
# T1 sequence (Q7ZJM1 whole entry): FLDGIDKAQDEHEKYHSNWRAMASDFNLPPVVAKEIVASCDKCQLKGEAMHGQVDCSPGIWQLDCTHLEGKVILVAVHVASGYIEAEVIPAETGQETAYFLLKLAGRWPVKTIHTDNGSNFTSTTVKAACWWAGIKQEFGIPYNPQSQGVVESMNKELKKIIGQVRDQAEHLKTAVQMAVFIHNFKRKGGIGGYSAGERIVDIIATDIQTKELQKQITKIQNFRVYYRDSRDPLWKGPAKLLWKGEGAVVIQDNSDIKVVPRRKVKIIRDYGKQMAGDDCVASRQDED
# Sequence of Human immunodeficiency virus type 1 integrase (Human immunodeficiency virus 1) (Q7ZJM1 as listed by the source): as the sequence (Q7ZJM1 whole entry) above
compound,measurement,setting,value
CC[C@H](C)[C@H](NC(=O)[C@H](CC(C)C)NC(=O)[C@H](CCCNC(=N)N)NC(=O)[C@@H](NC(=O)[C@@H](NC(=O)[C@H](CCCCN)NC(=O)[C@H](CC(C)C)NC(=O)[C@H](CC(C)C)NC(=O)[C@H](CCC(=O)O)NC(=O)[C@H](CCC(=O)O)NC(=O)[C@H](CC(=O)O)NC(=O)[C@H](CO)NC(=O)[C@H](CC(=O)O)NC(=O)CNC(=O)[C@H](CO)NC(=O)[C@H](CCCNC(=N)N)NC(=O)CNC(=O)[C@H](C)NC(=O)[C@@H](N)CCSC)[C@@H](C)O)C(C)C)C(=O)N[C@@H](CCCCN)C(=O)N[C@@H](Cc1ccccc1)C(=O)N[C@@H](CC(C)C)C(=O)N[C@@H](Cc1ccc(O)cc1)C(=O)N[C@@H](CCC(N)=O)C(=O)N[C@@H](CO)C(=O)N[C@@H](CC(N)=O)C(=O)N1CCC[C@H]1C(=O)N1CCC[C@H]1C(=O)N1CCC[C@H]1C(=O)N[C@@H](CO)C(=O)O,Kd,[1],6.5 µM
same,Activity,[2],inactive
CC[C@H](C)[C@H](NC(=O)[C@H](CC(C)C)NC(=O)[C@H](CCCNC(=N)N)NC(=O)[C@@H](NC(=O)[C@@H](NC(=O)[C@H](CCCCN)NC(=O)[C@@H](N)CC(C)C)[C@H](C)O)C(C)C)C(=O)N[C@@H](CCCCN)C(=O)N[C@@H](Cc1ccccc1)C(=O)N[C@@H](CC(C)C)C(=O)N[C@@H](Cc1ccc(O)cc1)C(=O)N[C@@H](CCC(N)=O)C(=O)N[C@@H](CO)C(=O)N[C@@H](CC(N)=O)C(=O)N1CCC[C@H]1C(=O)O,Activity,[3],Active
same,Activity,[4],Active
same,Activity,[5],Active
CC[C@H](C)[C@H](NC(=O)[C@H](CO)NC(=O)[C@H](Cc1c[nH]c2ccccc12)NC(=O)[C@@H](NC(=O)[C@H](CCCNC(=N)N)NC(=O)CNC(=O)[C@H](CO)NC(=O)[C@@H]1CCCN1C(=O)[C@H](CO)NC(=O)[C@@H](NC(=O)[C@H](CCCNC(=N)N)NC(=O)[C@H](Cc1ccc(O)cc1)NC(=O)[C@H](CC(C)C)NC(=O)CNC(=O)[C@@H](N)CC(C)C)[C@H](C)O)[C@@H](C)CC)C(=O)O,Activity,[6],inactive
same,Activity,[7],inactive
same,Activity,[8],Active
same,Activity,[9],inactive
CSCC[C@H](N)C(=O)N[C@@H](C)C(=O)NCC(=O)N[C@@H](CCCNC(=N)N)C(=O)N[C@@H](CO)C(=O)NCC(=O)N[C@@H](CC(=O)O)C(=O)N[C@@H](CO)C(=O)N[C@@H](CC(=O)O)C(=O)N[C@@H](CCC(=O)O)C(=O)N[C@@H](CCC(=O)O)C(=O)N[C@@H](CC(C)C)C(=O)N[C@@H](CC(C)C)C(=O)N[C@@H](CCCCN)C(=O)N[C@H](C(=O)O)[C@@H](C)O,Activity,[3],inactive
same,Activity,[4],inactive
Cc1cn([C@H]2C[C@H](N=[N+]=[N-])[C@@H](CO)O2)c(=O)[nH]c1=O,Activity,[10],Active
H-DEELLKTVRLIKFLY-OH,Activity,[3],Active
same,Activity,[4],Active
H-FRKLIYLTKVL-OH,Activity,[6],inactive
same,Activity,[7],inactive
same,Activity,[8],Active
same,Activity,[9],inactive
H-FVSTHFSVPASPWLLLIDIV-OH,Kd,[1],7.5 µM
H-GWILSTYLGRPAEPV-OH,Activity,[3],inactive
H-LKTVRLIKFLY-OH [LKTVRLIKFLY],Activity,[3],Active
same,Kd,[1],2.8 µM
same,Activity,[6],Active
same,Activity,[4],Active
same,Activity,[2],inactive
same,Activity,[11],Dose-dependent effect
same,IC50,[12],25 µM
same,inhibition at 2.5 µM,"[9]; Human immunodeficiency virus 1, TZM-bl",70%
H-QRQIRSISGWILSTY-OH,Activity,[3],Active
same,Activity,[4],Active
H-QRQIRSISGWILSTYLGRPAEPVPLQ-OH,Kd,[1],11.2 µM
H-RLIKFLYQSNPPPSP-OH,Activity,[3],inactive
same,Activity,[4],inactive
H-RSISGWILSTYLGRP-OH,Activity,[3],Active
same,Kd,[1],6.9 µM
same,Activity,[6],Active
same,Activity,[4],Active
same,Activity,[5],Active
same,Activity,[2],inactive
same,Activity,[11],Dose-dependent effect
same,IC50,[12],25 µM
same,Activity,[9],Active
H-SGDSDEELLKTVRLI-OH,Activity,[3],inactive
same,Activity,[4],Active
H-STYLGRPAEPVPLQL-OH,Activity,[3],inactive
same,Activity,[4],inactive
H-WRERQRQIRSISGWI-OH,Activity,[3],inactive
same,Activity,[4],inactive
